Bioassay records: PubChem BioAssay, Sanford-Burnham Center for Chemical Genomics
Hits are enriched below; roughly 3.1% of the tested compounds scored in any of these assays.
Apaf-1 inh – inhibitors of human Apaf-1 apoptosome. O14727. reconstituted apoptosome caspase-3 activity, DEVD-Rh110 fluorescence. inhibition, % at 20 µM. 330,000 compounds, 0.71% hits; active = inhibition of at least 40% at 20 µM;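 also: plate controls were DMSO wells for no effect and DEVD-CHO caspase inhibitor wells for full effect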
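Assay system: Apoptosome proteins | Medium: pH 7.5 Hepes buffer with CHAPS, BSA, DTT | Also added: Cytochrome c and DEVD-Rh110 substrate | Times: 30 min plus 50 min, RT | Detection: Rhodamine 110 fluorescence at Ex 480/Em 540 nm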
SENP8 block-1 – inhibitors of human SENP8 protease; recombinant SENP8, Nedd8 substrate fluorescence; inhibition, % at 20 µM; 360,000 compounds, 0.64% hits; AID 602440; in the data active = inhibition mostly above about 40%, no sharp cut-off; inactive = mostly below about 27%
Target sequence (Q96LD8 whole entry, looked up): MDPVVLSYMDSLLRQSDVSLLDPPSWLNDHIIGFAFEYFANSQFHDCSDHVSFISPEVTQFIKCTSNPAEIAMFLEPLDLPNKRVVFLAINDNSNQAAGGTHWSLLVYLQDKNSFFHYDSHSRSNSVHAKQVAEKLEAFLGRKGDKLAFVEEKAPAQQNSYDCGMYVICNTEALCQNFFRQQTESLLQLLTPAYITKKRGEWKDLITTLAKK
SENP6 inh – SENP6 protease inhibition | Q9GZR1 | Recombinant SENP6 catalytic domain, aminoluciferin luminescence | inhibition, % at 10 µM | 330,000 compounds, 1.8% hits | AID 2599;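 active = inhibition above about 50% at the single tested dose, limit read from the data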;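 also: plate controls were DMSO wells with enzyme for no effect and DMSO wells lacking enzyme for full effect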
SENP7 block – SENP7 protease inhibition; 330,000 compounds, 1.5% hits; Q9BQF6; recombinant SENP7, Z-RLRGG-aminoluciferin luminescence, 40 min; inhibition, % at 5 µM;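 active = inhibition above about 50% at the single test dose, limit read from the data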;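 also: plate controls were DMSO with enzyme for no effect and no enzyme buffer wells for full effect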
UBC13 inh – human UBC13 polyubiquitination inhibition | inhibition, % at 20 µM | AID 485273 | 330,000 compounds, 0.47% hits | P61088 | UBC13 polyubiquitin chain formation, TR-FRET; in the data active = inhibition above about 45%, passing the limit was not always enough
SENP8 block-2 – blocks the human protease SENP8. Q96LD8. purified SENP8, Z-RLRGG-aminoluciferin cleavage, luminescence. inhibition, % at 10 µM. 330,000 compounds, 1.2% hits. AID 2540; in the data active = inhibition above about 50%
SENP8 confirm – human SENP8 inhibition, confirmed; shares compounds with SENP7 block; 6,200 compounds, 40% hits; inhibition, % at 12.5 µM; Recombinant SENP8, Z-RLRGG-aminoluciferin luminescence, 60 min;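 active = mean inhibition across replicates above about 50%, limit read from the data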
SENP6 confirm – confirmation of human SENP6 protease inhibitors. shares compounds with SENP7 block. inhibition, % at 12.5 µM. recombinant SENP6, Z-RLRGG-aminoluciferin luminescence. 6,200 compounds, 58% hits
SENP7 confirm – confirmation of human SENP7 protease inhibitors; 6,200 compounds, 69% hits; inhibition, % at 12.5 µM; AID 488917; recombinant SENP7, Z-RLRGG-aminoluciferin luminescence, 40 min; shares compounds with SENP7 block
Casp3 SENP sel – caspase-3 inhibition (SENP selectivity assay); inhibition, % at 12.5 µM; purified caspase-3, Z-DEVD-aminoluciferin luminescence, 60 min; shares compounds with SENP7 block; 6,200 compounds, 60% hits;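 active = mean inhibition above about 50%, limit read from the data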;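 also: plate controls were enzyme with DMSO for no effect and wells without caspase-3 for full effect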
Target sequence (P42574 28-227 limits assumed): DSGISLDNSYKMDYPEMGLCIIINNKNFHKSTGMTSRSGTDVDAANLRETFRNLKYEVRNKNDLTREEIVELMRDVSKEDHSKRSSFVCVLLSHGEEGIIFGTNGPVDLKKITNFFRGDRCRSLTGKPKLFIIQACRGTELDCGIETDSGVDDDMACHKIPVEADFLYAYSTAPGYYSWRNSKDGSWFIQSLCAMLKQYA
Luc interf – luminescence interference (SENP counter-screen); shares compounds with SENP7 block; Pre-incubated SENP8/Z-RLRGG-aminoluciferin, luciferase luminescence interference; inhibition, % at 12.5 µM; 6,200 compounds, 39% hits; AID 488919;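 active = mean inhibition above about 50% when retested at one dose, limit read from the data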;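 also: plate controls were DMSO wells with completed reaction for no effect and substrate without enzyme for full effect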
The depositor's hits bear a star; i = inactive; nt = not tested or not shown.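 The calls were made as follows, unless noted: active = mean inhibition above about 50% in the one-dose retest (limit read from the data); inactive = the rest.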

SMILES	Apaf-1 inh	SENP8 block-1	SENP6 inh	SENP7 block	UBC13 inh	SENP8 block-2	SENP8 confirm	SENP6 confirm	SENP7 confirm	Casp3 SENP sel	Luc interf
Brc1cccc(/C=N/Nc2nc(N3CCCCC3)nc(N3CCCCC3)n2)c1	6	nt	-9	6	-4	6	nt	nt	nt	nt	nt
Cc1cc(NC(=O)c2ccco2)sc1C	-8	-8	83*	76*	4	68*	6	60*	86*	81*	67*
COc1ccccc1-c1ccc2c(c1)C(C)(Cc1cccc(C#N)c1)C(=O)N2 (stereo not drawn)	nt	20	nt	nt	nt	nt	nt	nt	nt	nt	nt
Cc1ccccc1-c1nc(-c2ccccn2)no1	2	13	97*	100*	0	96*	98*	99*	102*	98*	98*
O=C(O)CSCC(=O)Nc1ccc(-c2nc3ccccc3s2)cc1	-14	-439	94*	92*	8	92*	96*	96*	101*	96*	96*
CCCCn1c(N)c(N(CCOC)C(=O)CCS(=O)(=O)c2ccc(C)cc2)c(=O)[nH]c1=O	nt	4	nt	nt	nt	nt	nt	nt	nt	nt	nt
C[C@@H](C(=O)NC1CCN(Cc2ccccc2)CC1)N1C(=O)N2CCc3c([nH]c4ccccc34)[C@@]2(C)C1=O	2	0	0	-3	23	2	nt	nt	nt	nt	nt
CCCCNC(=O)c1nc(C2CCN(S(=O)(=O)c3ccc(C(F)(F)F)cc3)CC2)oc1-c1ccccc1	nt	13	nt	nt	nt	nt	nt	nt	nt	nt	nt
Cc1ccc(N=C/C(C(=O)C(F)(F)F)=C(\O)c2cccs2)cc1	12	-50	27	96*	6	20	10	6	0	29	56*
O=C(NCc1ccc(F)cc1)c1[nH]c(C(F)(F)F)nc1-c1ccccc1	nt	-2	nt	nt	nt	nt	nt	nt	nt	nt	nt
CCCCNC(=O)C1c2ccccc2OCC(=O)N1CCOC (stereo not drawn)	nt	5	nt	nt	nt	nt	nt	nt	nt	nt	nt
CC1=NC(=O)C(N=Nc2cccc(C(=O)O)c2)N1c1ccccc1 (stereo not drawn)	-3	22	2	-6	-32	-14	nt	nt	nt	nt	nt
CC(CCc1ccccc1)NC(=O)C(Cc1ccccc1)NS(=O)(=O)c1cccs1 (stereo not drawn)	1	13	2	80*	-8	5	-30	-18	-8	-6	-9
O=C1OC(c2ccccc2)C(O)=C1c1ccccc1 (stereo not drawn)	nt	14	nt	nt	nt	nt	nt	nt	nt	nt	nt
COc1ccc(C(=O)c2coc3ccc(O)cc23)cc1	14	18	85*	87*	4	80*	80*	80*	98*	78*	61*
COCCN1C[C@@H](CO)O[C@@H](n2cnc3c(NCC(C)C)ncnc32)C1	nt	14	nt	nt	nt	nt	nt	nt	nt	nt	nt
Cc1cc2nc(-c3ccc(NC(=O)C(C)C)cc3)oc2cc1C	10	i	26	70*	-5	21	14	14	29	45	17
Cc1cccc(C(=O)Nc2sc3c(c2C(=O)O)CCC3)c1	-15	-94	99*	87*	21	96*	96*	96*	100*	95*	94*
CCN(CC)c1ccc(Nc2nc(-c3cccnc3)cs2)cc1	31	16	62*	11	-9	57*	56*	52*	88*	47	22
CCc1nc2ccc(C(=O)N(C)Cc3ccccc3)cn2c1N(C)Cc1ccc(OC)cc1	nt	1	nt	nt	nt	nt	nt	nt	nt	nt	nt
CC1(C(=O)N2CCCCC2)CCN1C(=O)Cc1ccc(-c2ccccc2)cc1 (stereo not drawn)	nt	7	nt	nt	nt	nt	nt	nt	nt	nt	nt
Cc1ccc(C(=O)Nc2cccc3cccnc23)cc1Br	-10	4	4	55*	1	-5	-2	2	9	23	12
